Data on 4 molecules can be found in ChEMBL document CHEMBL1806434, “Acyclic nucleoside phosphonates with a branched 2-(2-phosphonoethoxy)ethyl chain: efficient synthesis and antiviral activity” (Bioorg Med Chem, 2011).

Molecules are shown by their SMILES. Calls of active or inactive are those of the source. The rule behind the calls is not given here. Some results are limits rather than exact numbers.

Data set [1] has as its system Human alphaherpesvirus 3. Briefly: Antiviral activity against Varicella-zoster virus strain OKA expressing thymidine kinase assessed as reduction of virus induced cytopathicity by cell based assay. The class given is functional. To be noted: for EC50: Human alphaherpesvirus 3, strain Oka vaccine. The essentials: (§1)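 Confluent cell monolayers infected with 100 CCID50 virus, or 20 PFU for plaque assays, then incubated with serial compound dilutions. Host cells listed for the non-HIV panel are HEL fibroblasts, Vero, HeLa, CRFK or MDCK. Cytopathicity is scored, or plaques counted for VZV, once infected untreated controls reach full CPE.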
A general note: Cytopathic effects are the visible damage that an infection or toxin causes in cultured cells.

Data set [2] has as its system Human alphaherpesvirus 3. Briefly: Antiviral activity against thymidine kinase-deficient Varicella-zoster virus 07/1 assessed as reduction of virus induced cytopathicity by cell based assay. Format: functional, organism-based. To be noted: for EC50: Human alphaherpesvirus 3, 07/1. The essentials:
as §1

Data set [3] deals with Human alphaherpesvirus 1. The data set is described as follows: Antiviral activity against Herpes simplex virus 1 strain KOS assessed as reduction of virus induced cytopathicity by cell based assay. The class given is functional, organism-based. The following applies: for EC50: Human alphaherpesvirus 1, KOS. Put shortly:
as §1

The test system of another data set is Human alphaherpesvirus 2. Briefly: Antiviral activity against Herpes simplex virus 2 strain G assessed as reduction of virus induced cytopathicity by cell based assay. Format: functional, organism-based. To be noted: for EC50: Human alphaherpesvirus 2, strain G. The essentials: as §1
The subject of data set [4] is Human alphaherpesvirus 1. Briefly: Antiviral activity against thymidine kinase-deficient acyclovir-resistant Herpes simplex virus 1 strain KOS assessed as reduction of virus induced cytopathicity by cell based assay. The class given is functional, organism-based. To be noted: for EC50: Human alphaherpesvirus 1, KOS. The essentials: as §1
Data set [5] has as its system Human betaherpesvirus 5. The data set is described as follows: Antiviral activity against Human cytomegalovirus Davis assessed as reduction of virus induced cytopathicity by cell based assay. The class given is functional, organism-based. To be noted: for EC50: Human betaherpesvirus 5, Davis. The essentials: as §1
The nature of data set [6]: Cytotoxicity against human HEL cells assessed as alteration of cell morphology after 3 days by microscopic analysis. Format: cell-based. The essentials: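 MCC taken as the lowest compound concentration producing microscopically detectable alteration of HEL fibroblast morphology.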
The subject of the next data set is HEL. Briefly: Cytotoxicity against human HEL cells after 3 days by coulter counter. Format: cell-based. To be noted: 72 h. Put shortly:
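HEL cells seeded at 5 × 10^3 cells/well and allowed to proliferate for 24 h, then exposed to a range of compound concentrations for 3 days at 37 °C. Cells counted with a Coulter counter.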

The nature of data set [7]: Selectivity index, ratio CC50 for human HEL cells to EC50 for Varicella-zoster virus YS expressing thymidine kinase. The class given is toxicity, cell-based. To be noted: read-out: Ratio CC50/EC50. Put shortly: (§2)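 HEL fibroblasts seeded at 5 × 10^3 cells/well and allowed to grow 24 h. Medium with compound dilutions is then added and cells are incubated 3 days at 37 °C before Coulter counting. CC50, the concentration halving cell number relative to untreated controls, is read from plots. SI is CC50 divided by the antiviral EC50 from the CPE or plaque-reduction assay in HEL cells.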

Data set [8] is described as follows: Selectivity index, ratio CC50 for human HEL cells to EC50 for Varicella-zoster virus strain OKA expressing thymidine kinase. Format: toxicity, cell-based. The following applies: read-out: Ratio CC50/EC50. Put shortly: as §2
Data set [9] can be described thus: Selectivity index, ratio CC50 for human HEL cells to EC50 for thymidine kinase-deficient Varicella-zoster virus 07/1. Format: toxicity, cell-based. To be noted: read-out: Ratio CC50/EC50. Put shortly:
as §2

Data set [10] can be described thus: Selectivity index, ratio CC50 for human HEL cells to EC50 for thymidine kinase-deficient Varicella-zoster virus YS/R. The class given is toxicity, cell-based. To be noted: read-out: Ratio CC50/EC50. Put shortly: as §2
A short description of data set [11]: Selectivity index, ratio CC50 for human HEL cells to EC50 for Herpes simplex virus 1 strain KOS. Format: toxicity, cell-based. To be noted: read-out: Ratio CC50/EC50. The essentials: as §2
Data set [12] in a line: Selectivity index, ratio CC50 for human HEL cells to EC50 for Herpes simplex virus 2 strain G. To be noted: read-out: Ratio CC50/EC50. Format: toxicity, cell-based. The essentials: as §2
The nature of data set [13]: Selectivity index, ratio CC50 for human HEL cells to EC50 for thymidine kinase-deficient acyclovir-resistant Herpes simplex virus 1 strain KOS. Format: toxicity, cell-based. The following applies: read-out: Ratio CC50/EC50. The essentials: as §2
Data set [14] in a line: Selectivity index, ratio CC50 for human HEL cells to EC50 for Human cytomegalovirus strain AD169. Format: toxicity, cell-based. To be noted: read-out: Ratio CC50/EC50. The essentials: as §2
Data set [15] in a line: Selectivity index, ratio CC50 for human HEL cells to EC50 for Human cytomegalovirus Davis. The class given is toxicity, cell-based. The following applies: read-out: Ratio CC50/EC50. Put shortly:
as §2

Data set [16] in a line: Selectivity index, ratio CC50 for human HEL cells to EC50 for Vaccinia virus Lederle. The class given is toxicity, cell-based. The following applies: read-out: Ratio CC50/EC50. The essentials: as §2
Data set [17] has as its system Human alphaherpesvirus 3. Briefly: Antiviral activity against Varicella-zoster virus YS expressing thymidine kinase assessed as reduction of virus induced cytopathicity by cell based assay. The class given is functional, organism-based. To be noted: for EC50: Human alphaherpesvirus 3, YS.
Data set [18] deals with Human alphaherpesvirus 3. Briefly: Antiviral activity against thymidine kinase-deficient Varicella-zoster virus YS/R assessed as reduction of virus induced cytopathicity by cell based assay. The class given is functional, organism-based. To be noted: for EC50: Human alphaherpesvirus 3, YS/R.
For data set [19], the system named is Human betaherpesvirus 5. The data set is described as follows: Antiviral activity against Human cytomegalovirus strain AD169 assessed as reduction of virus induced cytopathicity by cell based assay. Format: functional, organism-based. Put shortly: as §1
The next data set has as its system Vaccinia virus. The data set is described as follows: Antiviral activity against Vaccinia virus Lederle assessed as reduction of virus induced cytopathicity by cell based assay. To be noted: Orthopoxvirus vaccinia. Format: functional, organism-based. The essentials:
as §1

Data set [20] concerns Vesicular stomatitis virus. The data set is described as follows: Antiviral activity against Vesicular stomatitis virus assessed as reduction of virus induced cytopathicity by cell based assay. Format: functional, organism-based. The essentials:
as §1

In the next data set the test system is Coxsackievirus B4. Briefly: Antiviral activity against Coxsackievirus B4 assessed as reduction of virus induced cytopathicity by cell based assay. The class given is functional, organism-based. The essentials: (§3)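 Confluent cell monolayers in 96-well plates (HEL, Vero, HeLa, CRFK or MDCK; the cell type per virus is not specified) infected with 100 CCID50 virus or 20 PFU and incubated with serial compound dilutions. Cytopathicity scored once it was complete in untreated infected controls.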

Data set [21] has as its system Respiratory syncytial virus. The data set is described as follows: Antiviral activity against Respiratory syncytial virus Long assessed as reduction of virus induced cytopathicity by cell based assay. The class given is functional, organism-based. The essentials:
as §3

For another data set, the system named is Human respirovirus 3. The data set is described as follows: Antiviral activity against Human parainfluenza virus 3 assessed as reduction of virus induced cytopathicity by cell based assay. The class given is functional, organism-based. The essentials: as §3
The test system of data set [22] is Mammalian orthoreovirus 1. The data set is described as follows: Antiviral activity against Reovirus-1 assessed as reduction of virus induced cytopathicity by cell based assay. The class given is functional, organism-based. Put shortly: as §3
Another data set concerns Sindbis virus. The data set is described as follows: Antiviral activity against Sindbis virus assessed as reduction of virus induced cytopathicity by cell based assay. The class given is functional, organism-based. Put shortly: as §3
The test system of the next data set is Punta Toro virus. The data set is described as follows: Antiviral activity against Punta Toro virus assessed as reduction of virus induced cytopathicity by cell based assay. The class given is functional, organism-based. The essentials: as §3
The next data set deals with L1210. The data set is described as follows: Cytostatic activity against mouse L1210 cells. Format: functional.
The next data set concerns FM3A. Briefly: Cytostatic activity against mouse FM3A cells. Format: functional.
The next data set concerns CCRF-CEM. The data set is described as follows: Cytostatic activity against human CEM cells. The class given is cell-based.
In data set [23] the test system is Human immunodeficiency virus 1. Briefly: Antiviral activity against Human immunodeficiency virus type1 3B infected in human CEM cells assessed as HIV-induced CEM giant cell formation after 4 days by microscopic analysis. Format: functional, organism-based. The following applies: Human immunodeficiency virus 1, 3B, CCRF-CEM, 96 h. The essentials: (§4)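 Human CEM cells (~3 × 10^5 cells/ml) infected with 100 CCID50/ml of HIV-1 (IIIB) or HIV-2 (ROD), then seeded into wells holding compound dilutions. After 4 days at 37 °C, HIV-induced giant cell formation is scored by microscopy.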

Data set [24] relates to Human immunodeficiency virus 2. The data set is described as follows: Antiviral activity against Human immunodeficiency virus type 2 ROD infected in human CEM cells assessed as HIV-induced CEM giant cell formation after 4 days by microscopy. Format: functional, organism-based. To be noted: Human immunodeficiency virus 2, ISOLATE ROD, CCRF-CEM, 96 h. Put shortly:
as §4

Turning to `Nc1ccn(C[C@@H](CO)OCP(=O)(O)O)c(=O)n1` [CIDOFOVIR], the half-maximal effective concentration (EC50) (in general, the concentration that produces a half-maximal response) amounted to 0.29 µM in the data set with Human alphaherpesvirus 3 [1]; 0.1 µM in the data set on Human alphaherpesvirus 3 [2]; 1.3 µM with Human alphaherpesvirus 1 [3]; 0.9 µM in the data set on Human alphaherpesvirus 2; 1 µM in the data set with Human alphaherpesvirus 1 [4]; 0.7 µM with Human betaherpesvirus 5 [5]. Also, in data set [6], the MCC at 72 h is > 317 µM. Moreover, in the data set on HEL, it took 254 µM to reach half-maximal cytotoxicity (CC50). The selectivity ratio in [7] was 880; in [8], 880; in data set [9] it was 880; in data set [10] it was 880; in [11] it was 322; in [12], 322. For the same molecule, the selectivity ratio in data set [13] was 322; in data set [14], 195; in data set [15], 195; in data set [16], 35.

For `CC(CP(=O)(O)O)OCCn1ccc(=O)[nH]c1=O` (configuration not stated), the EC50 is 9.9 µM in the data set with Human alphaherpesvirus 3 [17]; 6.3 µM in the data set on Human alphaherpesvirus 3 [1]; 13 µM in the data set on Human alphaherpesvirus 3 [2]; 12 µM in the data set on Human alphaherpesvirus 3 [18]; 43 µM in the data set on Human alphaherpesvirus 1 [3]; 34 µM in the data set on Human alphaherpesvirus 2. For the same molecule, the EC50 in the data set with Human alphaherpesvirus 1 [4] is 97 µM; in the data set on Human betaherpesvirus 5 [19] (Human betaherpesvirus 5, AD169), 36 µM; in the data set with Human betaherpesvirus 5 [5], 34 µM; in the data set on Vaccinia virus it was > 360 µM. For the same molecule, in data set [6], the MCC at 72 h is > 360 µM. Besides, it took 291 µM to reach half-maximal cytotoxicity with HEL (CC50). The outcome (in data set [20]; in the data set on Coxsackievirus B4; in data set [21]; in the data set on Human respirovirus 3; in data set [22]; with Sindbis virus) was inactive. Also, in the data set with Punta Toro virus, the outcome was inactive.

With `Nc1ncnc2c1ncn2CCOC(CO)CP(=O)(O)O` (configuration not stated), the result in the data set with Human alphaherpesvirus 3 [17], with Human alphaherpesvirus 3 [1] (strain Oka vaccine), in the data set with Human alphaherpesvirus 3 [2], in the data set on Human alphaherpesvirus 3 [18], in the data set on Human alphaherpesvirus 1 [3] and with Human alphaherpesvirus 2 was inactive. For the same molecule, the result (in the data set with Human alphaherpesvirus 1 [4]; in the data set with Human betaherpesvirus 5 [19]; in the data set on Human betaherpesvirus 5 [5]; in the data set on Vaccinia virus; in data set [20]; with Coxsackievirus B4) was inactive. Also, the outcome (in data set [21]; in the data set with Human respirovirus 3; in data set [22]; in the data set with Sindbis virus; in the data set with Punta Toro virus) was inactive.

`CC(CP(=O)(O)O)OCCn1cnc2c(N)ncnc21` (configuration not stated): the concentration giving a half-maximal response (EC50) in the data set on Human alphaherpesvirus 3 [17] was 0.1 µM; in the data set on Human alphaherpesvirus 3 [1], 0.07 µM; in the data set on Human alphaherpesvirus 3 [2], 0.11 µM; in the data set with Human alphaherpesvirus 3 [18], 0.07 µM; in the data set with Human alphaherpesvirus 1 [3], 1.3 µM; in the data set with Human alphaherpesvirus 2, 2.3 µM. Moreover, the EC50 with Human alphaherpesvirus 1 [4] is 1.7 µM; in the data set on Human betaherpesvirus 5 [5], 0.9 µM; in the data set with Vaccinia virus, 27 µM; in data set [23], 11 µM; in data set [24], 9 µM. Also, the MCC at 72 h in data set [6] turned out to be 322 µM. Moreover, the CC50 (as a rule, the concentration giving 50% cytotoxicity) in the data set on HEL is 13 µM; in the data set on L1210, 10 µM; in the data set with FM3A, 2.7 µM; in the data set on CCRF-CEM, 20 µM. Also, the result (in data set [20]; in the data set on Coxsackievirus B4; in [21]; with Human respirovirus 3; in data set [22]; in the data set with Sindbis virus) was inactive. Also, in the data set on Punta Toro virus, the outcome was inactive. Moreover, the selectivity ratio in data set [7] stood at 120; in [8] it was 120; in data set [9], 120; in [10] it was 120; in data set [11], 6; in data set [12], 6. Also, the selectivity ratio in [13] was 6; in data set [14], 14; in [15], 14; in data set [16], < 1.
